Assay results taken from ChEMBL document CHEMBL3286116, “Synthesis, biological evaluation and structure-activity correlation study of a series of imidazol-based compounds as Candida albicans inhibitors” (Eur J Med Chem, 2014).
Converted amounts (≈) assume the structure as drawn.

Assays:
[1] = system: Trichophyton mentagrophytes; test: Antifungal activity against Trichophyton mentagrophytes PMC 6552 after 72 hrs by CLSI broth microdilution method; format: functional; settings: PMC 6552, 72 h
Method in brief: (§1)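 Dermatophytes tested by CLSI broth microdilution for filamentous fungi (M38-A2). Serial two-fold dilutions of DMSO-dissolved compound in RPMI 1640, final 0.125–64. Inoculum was 0.4–5 × 10^4 CFU mL−1, incubated at 35 °C and read at 72 h. MIC80 is the lowest concentration giving ≥80% growth inhibition versus growth control. Median of five replicates, plus geometric mean.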

Candida parapsilosis [2] = test: Antifungal activity against Candida parapsilosis DSM 11224 after 48 hrs by CLSI broth microdilution method; format: functional; settings: Lodderomyces parapsilosis, DSM 11224, 48 h
Method in brief: (§2)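 Yeast CLSI broth microdilution (M27-A3). Compounds dissolved in DMSO at 100× the top test concentration, then diluted as serial two-fold dilutions in RPMI 1640 to final 0.125–64. Inoculum was 1.0–1.5 × 10^3 cells mL−1, incubated at 35 °C and read for growth at 48 h. MIC is the lowest concentration giving ≥50% growth inhibition versus growth control. Reported as the median of five replicates and as the geometric mean.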

Candida tropicalis [3] = test: Antifungal activity against Candida tropicalis PMC 0910 after 48 hrs by CLSI broth microdilution method; format: functional; settings: PMC 0910, 48 h; method in brief: as §2
Nakaseomyces glabratus [4] = test: Antifungal activity against Candida glabrata PMC 0805 after 48 hrs by CLSI broth microdilution method; format: functional; settings: PMC 0805, 48 h; method in brief: as §2
Cryptococcus neoformans [5] = test: Antifungal activity against Cryptococcus neoformans PMC 2102 after 72 hrs by CLSI broth microdilution method; format: functional; settings: PMC 2102, 72 h
Method in brief: (§3)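 Cryptococcus neoformans tested by CLSI broth microdilution in RPMI 1640, with serial two-fold dilutions from DMSO stocks at 100× the top concentration, final 0.125–64. Inoculum was 1.0–1.5 × 10^3 cells mL−1 at 35 °C, with growth read at 72 h. MIC is the lowest concentration with ≥50% growth inhibition versus control. Median of five replicates, plus geometric mean.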

Nannizzia gypsea [6] = test: Antifungal activity against Microsporum gypseum DSM 3824 after 72 hrs by CLSI broth microdilution method; format: functional; settings: DSM 3824, 72 h; method in brief: as §1
[7] = system: Trichophyton mentagrophytes; test: Antifungal activity against Trichophyton mentagrophytes PMC 6509 after 72 hrs by CLSI broth microdilution method; format: functional; settings: PMC 6509, 72 h; method in brief: as §1
[8] = system: Trichophyton mentagrophytes; test: Antifungal activity against Trichophyton mentagrophytes PMC 6515 after 72 hrs by CLSI broth microdilution method; format: functional; settings: PMC 6515, 72 h; method in brief: as §1
Candida albicans [9] = test: Antifungal activity against Candida albicans ATCC 10231 after 48 hrs by CLSI broth microdilution method; format: functional; settings: ATCC 10231, 48 h; method in brief: as §2
Cryptococcus neoformans [10] = test: Antifungal activity against Cryptococcus neoformans PMC 2107 after 72 hrs by CLSI broth microdilution method; format: functional; settings: PMC 2107, 72 h; method in brief: as §3
[11] = system: Trichophyton mentagrophytes; test: Antifungal activity against Trichophyton mentagrophytes PMC 6531 after 72 hrs by CLSI broth microdilution method; format: functional; settings: PMC 6531, 72 h; method in brief: as §1
Nannizzia gypsea [12] = test: Antifungal activity against Microsporum gypseum PMC 7303 after 72 hrs by CLSI broth microdilution method; format: functional; settings: PMC 7303, 72 h; method in brief: as §1
Cryptococcus neoformans [13] = test: Antifungal activity against Cryptococcus neoformans DSM 11959 after 72 hrs by CLSI broth microdilution method; format: functional; settings: DSM 11959, 72 h; method in brief: as §3
Cryptococcus neoformans [14] = test: Antifungal activity against Cryptococcus neoformans PMC 2123 after 72 hrs by CLSI broth microdilution method; format: functional; settings: PMC 2123, 72 h; method in brief: as §3
Candida albicans [15] = test: Antifungal activity against Candida albicans ATCC 3153 after 48 hrs by CLSI broth microdilution method; format: functional; settings: ATCC 3153, 48 h; method in brief: as §2
[16] = Cytotoxicity against human A549 cells after 48 hrs by MTT assay; format: cell-based
Method in brief: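 A549 cells (ATCC CCL-185) seeded at 2 × 10^4/well in phenol-red-free RPMI 1640 with 10% FBS, L-glutamine, penicillin and streptomycin, at 37 °C and 5% CO2. Exposed 48 h to DMSO-dissolved compounds (final 16–256; at least five concentrations, triplicate). MTT added for 3–4 h, crystals solubilized, OD read at 570 nm. CC50 taken versus the DMSO control. Mean ± SD of two independent experiments.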

Candida albicans [17] = test: Antifungal activity against Candida albicans ATCC 10261 after 48 hrs by CLSI broth microdilution method; format: functional; settings: ATCC 10261, 48 h; method in brief: as §2
Pichia kudriavzevii [18] = test: Antifungal activity against Candida krusei DSM 6128 after 48 hrs by CLSI broth microdilution method; format: functional; settings: DSM 6128, 48 h; method in brief: as §2
Nakaseomyces glabratus [19] = test: Antifungal activity against Candida glabrata PMC 0807 after 48 hrs by CLSI broth microdilution method; format: functional; settings: PMC 0807, 48 h; method in brief: as §2
Candida albicans [20] = test: Antifungal activity against Candida albicans ATCC 90028 after 48 hrs by CLSI broth microdilution method; format: functional; settings: ATCC 90028, 48 h; method in brief: as §2
Cryptococcus neoformans [21] = test: Antifungal activity against Cryptococcus neoformans PMC 2136 after 72 hrs by CLSI broth microdilution method; format: functional; settings: PMC 2136, 72 h; method in brief: as §3
Candida albicans [22] = test: Antifungal activity against Candida albicans ATCC 76615 after 48 hrs by CLSI broth microdilution method; format: functional; settings: ATCC 76615, 48 h; method in brief: as §2
Candida albicans [23] = test: Antifungal activity against Candida albicans ATCC 24433 after 48 hrs by CLSI broth microdilution method; format: functional; settings: ATCC 24433, 48 h; method in brief: as §2
Candida albicans [24] = test: Antifungal activity against Candida albicans PMC 1011 after 48 hrs by CLSI broth microdilution method; format: functional; settings: PMC 1011, 48 h; method in brief: as §2
Cryptococcus neoformans [25] = test: Antifungal activity against Cryptococcus neoformans PMC 2111 after 72 hrs by CLSI broth microdilution method; format: functional; settings: PMC 2111, 72 h; method in brief: as §3
[26] = system: Trichophyton mentagrophytes; test: Antifungal activity against Trichophyton mentagrophytes PMC 6503 after 72 hrs by CLSI broth microdilution method; format: functional; settings: PMC 6503, 72 h; method in brief: as §1
Cryptococcus neoformans [27] = test: Antifungal activity against Cryptococcus neoformans PMC 2103 after 72 hrs by CLSI broth microdilution method; format: functional; settings: PMC 2103, 72 h; method in brief: as §3
Cryptococcus neoformans [28] = test: Antifungal activity against Cryptococcus neoformans PMC 2115 after 72 hrs by CLSI broth microdilution method; format: functional; settings: PMC 2115, 72 h; method in brief: as §3
Candida parapsilosis [29] = test: Antifungal activity against Candida parapsilosis ATCC 22019 after 48 hrs by CLSI broth microdilution method; format: functional; settings: Lodderomyces parapsilosis, ATCC 22019, 48 h; method in brief: as §2
Nannizzia gypsea [30] = test: Antifungal activity against Microsporum gypseum PMC 7331 after 72 hrs by CLSI broth microdilution method; format: functional; settings: PMC 7331, 72 h; method in brief: as §1
Candida tropicalis [31] = test: Antifungal activity against Candida tropicalis DSM 11953 after 48 hrs by CLSI broth microdilution method; format: functional; settings: DSM 11953, 48 h; method in brief: as §2
Pichia kudriavzevii [32] = test: Antifungal activity against Candida krusei PMC 0613 after 48 hrs by CLSI broth microdilution method; format: functional; settings: PMC 0613, 48 h; method in brief: as §2
Candida albicans [33] = test: Antifungal activity against Candida albicans ATCC 20891 after 48 hrs by CLSI broth microdilution method; format: functional; settings: ATCC 20891, 48 h; method in brief: as §2
[34] = system: Trichophyton mentagrophytes; test: Antifungal activity against Trichophyton mentagrophytes DSM 4870 after 72 hrs by CLSI broth microdilution method; format: functional; settings: DSM 4870, 72 h; method in brief: as §1

SMILES: O=C(OC(Cn1ccnc1)c1ccc(F)cc1)N1CCN(c2ccc(Cl)cc2)CC1 (centres undefined)
- MIC80 [1]: 32 µg/mL (≈ 74.6 µM)
- MIC50 (Candida parapsilosis [2]): 0.25 µg/mL (≈ 0.583 µM)
- MIC50 (Candida tropicalis [3]): 2 µg/mL (≈ 4.66 µM)
- MIC50 (Nakaseomyces glabratus [4]): 2 µg/mL (≈ 4.66 µM)
- MIC50 (Cryptococcus neoformans [5]): 4 µg/mL (≈ 9.33 µM)
- MIC80 (Nannizzia gypsea [6]): 16 µg/mL (≈ 37.3 µM)
- MIC80 [7]: 16 µg/mL (≈ 37.3 µM)
- MIC80 [8]: 8 µg/mL (≈ 18.7 µM)
- MIC50 (Candida albicans [9]): 2 µg/mL (≈ 4.66 µM)
- MIC50 (Cryptococcus neoformans [10]): 1 µg/mL (≈ 2.33 µM)
- MIC80 [11]: 8 µg/mL (≈ 18.7 µM)
- MIC80 (Nannizzia gypsea [12]): 16 µg/mL (≈ 37.3 µM)
- MIC50 (Cryptococcus neoformans [13]): 4 µg/mL (≈ 9.33 µM)
- MIC50 (Cryptococcus neoformans [14]): 4 µg/mL (≈ 9.33 µM)
- MIC50 (Candida albicans [15]): 8 µg/mL (≈ 18.7 µM)
- CC50 at 48 h [16]: 78.4 µg/mL (≈ 183 µM)
- MIC50 (Candida albicans [17]): 1 µg/mL (≈ 2.33 µM)
- MIC50 (Pichia kudriavzevii [18]): 8 µg/mL (≈ 18.7 µM)
- MIC50 (Nakaseomyces glabratus [19]): 8 µg/mL (≈ 18.7 µM)
- MIC50 (Candida albicans [20]): 0.5 µg/mL (≈ 1.17 µM)
- MIC50 (Cryptococcus neoformans [21]): 4 µg/mL (≈ 9.33 µM)
- MIC50 (Candida albicans [22]): 8 µg/mL (≈ 18.7 µM)
- MIC50 (Candida albicans [23]): 4 µg/mL (≈ 9.33 µM)
- MIC50 (Candida albicans [24]): 0.5 µg/mL (≈ 1.17 µM)
- MIC50 (Cryptococcus neoformans [25]): 4 µg/mL (≈ 9.33 µM)
- MIC80 [26]: 16 µg/mL (≈ 37.3 µM)
- MIC50 (Cryptococcus neoformans [27]): 2 µg/mL (≈ 4.66 µM)
- MIC50 (Cryptococcus neoformans [28]): 4 µg/mL (≈ 9.33 µM)
- MIC50 (Candida parapsilosis [29]): 2 µg/mL (≈ 4.66 µM)
- MIC80 (Nannizzia gypsea [30]): 4 µg/mL (≈ 9.33 µM)
- MIC50 (Candida tropicalis [31]): 2 µg/mL (≈ 4.66 µM)
- MIC50 (Pichia kudriavzevii [32]): 1 µg/mL (≈ 2.33 µM)
- MIC50 (Candida albicans [33]): 0.5 µg/mL (≈ 1.17 µM)
- MIC80 [34]: 16 µg/mL (≈ 37.3 µM)
